Assay results as given in ChEMBL document CHEMBL1158382 (Eur J Med Chem, 2009).

Legend:
Mus musculus = test: Analgesic activity in Albino mouse assessed as inhibition of acetic acid-induced writhing at 300 umol/kg, po administered 1 hr before acetic acid challenge and measured 10 mins after acetic acid challenge; type: functional
In short: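 Mice of both sexes (18–23 g) dosed orally as a suspension in 5% Arabic gum in saline; vehicle controls got an equal volume. Acetic acid 0.6% (0.1 mL/10 g) given i.p. 1 h later. Constrictions per animal counted for 20 min, starting 10 min after the injection. Value is % inhibition of constrictions versus vehicle group, mean ± SEM, N = 8–10.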

Rattus norvegicus [1] = test: Antiinflammatory activity in Albino rat assessed as inhibition of carrageenan-induced paw edema at 300 umol/kg, po administered 1 hr before carrageenan challenge and measured 3 hrs after carrageenan challenge
Rattus norvegicus [2] = test: Gastrointestinal toxicity in Albino rat assessed ulcer index at 300 umol/kg, po; details: in vivo
[3] = Ratio of IC50 for COX1 to IC50 for COX2

Compound | inhibition in vivo at 300 µmol/kg (Mus musculus) [%] | inhibition in vivo at 300 µmol/kg (Rattus norvegicus [1]) [%] | UI (Rattus norvegicus [2]) | Ratio IC50 [3]
CC1=C(CC(=O)O)c2cc(F)ccc2/C1=C\c1ccc([S+](C)[O-])cc1 (configuration not stated) | 49 | 67 |  | 
Cc1ccc(-c2cc(C(F)(F)F)nn2-c2ccc(S(N)(=O)=O)cc2)cc1 [CELECOXIB] | 56 | 35 |  | 
COC(=O)CC1=C(C)/C(=C/c2ccc(S(C)(=O)=O)cc2)c2ccc(F)cc21 | 21 | 15 | 0 | 
CC1=C(CC(=O)N2CCSCC2)c2cc(F)ccc2/C1=C\c1ccc(S(C)(=O)=O)cc1 | 48 | 11 | 4 | 
CC1=C(CC(=O)N2CCCCC2)c2cc(F)ccc2/C1=C\c1ccc(S(C)(=O)=O)cc1 | 36 | 19 | 0 | 
CC1=C(CC(=O)O)c2cc(F)ccc2/C1=C\c1ccc(S(C)(=O)=O)cc1 [EXISULIND] | 34 | 48 |  | 
CCCNC(=O)CC1=C(C)/C(=C/c2ccc(S(C)(=O)=O)cc2)c2ccc(F)cc21 | 39 | 20 | 1.4 | 
CNC(=O)CC1=C(C)/C(=C/c2ccc([S+](C)[O-])cc2)c2ccc(F)cc21 (configuration not stated) | 6 |  |  | 
CNC(=O)CC1=C(C)/C(=C/c2ccc(S(C)(=O)=O)cc2)c2ccc(F)cc21 | 43 | 35 | 0 | 
CCNC(=O)CC1=C(C)/C(=C/c2ccc(S(C)(=O)=O)cc2)c2ccc(F)cc21 | 59 | 27 | 0 | 
CCN(CC)C(=O)CC1=C(C)/C(=C/c2ccc(S(C)(=O)=O)cc2)c2ccc(F)cc21 | 14 | 27 | 1 | 
CC1=C(CC(=O)Nc2ccccc2)c2cc(F)ccc2/C1=C\c1ccc(S(C)(=O)=O)cc1 | 19 | 12 | 0 | 
Cc1ccc(Cl)c(Nc2ccccc2C(=O)NCCCCl)c1Cl |  |  |  | 40
Cc1ccc(Cl)c(Nc2ccccc2C(=O)NOCc2ccc([N+](=O)[O-])cc2)c1Cl |  |  |  | 273
Cc1ccc(Cl)c(Nc2ccccc2C(=O)NCCOc2ccccc2)c1Cl |  |  |  | 440
CCCCNC(=O)CC1=C(C)/C(=C/c2ccc(S(C)(=O)=O)cc2)c2ccc(F)cc21 | 35 | 7 | 2 | 
COc1ccc2c(c1)c(CC(=O)Nc1cccnc1)c(C)n2C(=O)c1ccc(Cl)cc1 |  |  |  | 1300
CC1=C(CC(=O)N2CCOCC2)c2cc(F)ccc2/C1=C\c1ccc(S(C)(=O)=O)cc1 | 22 | 4 | 0 | 
Cc1ccc(Cl)c(Nc2ccccc2C(=O)O)c1Cl |  |  |  | 0.72
